{"source": "ChEMBL document CHEMBL1649091", "about": "“Flavonoids with an oligopolysulfated moiety: a new class of anticoagulant agents” (J Med Chem, 2011)", "key": {"[1]": {"test_system": "Mus musculus", "test": "Anticoagulant activity in mouse assessed as increase in activated partial prothrombin time at 150 umol/kg, ip relative to control", "type": "functional", "outline": "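Adult male CD1 mice (30-35 g) given compound in saline ip at 150 µmol/kg, fasted on the day. Citrated portal vein blood taken at 30, 60 and 120 min. APTT measured in platelet-poor plasma. Expressed as ratio to saline-treated mice, mean ± SEM of three experiments.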"}, "[2]": {"test": "Anticoagulant activity in human plasma assessed as concentration required to double prothrombin time", "type": "functional", "outline": "(§1)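 Citrated pooled normal human plasma mixed 1:1 with compound in water (final 5 × 10-3 to 0.05 × 10^-3 M) and held 2 min at 37 °C. APTT: reagent added, 6 min at 37 °C, then 25 mmol/L CaCl2. PT: prewarmed PT reagent. TT: prewarmed thrombin (100 U/mL). Clotting read on a coagulometer, duplicate, three days (n = 6). Doubling concentration taken from linear regression of each concentration-response curve.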"}, "[3]": {"test": "Anticoagulant activity in human plasma assessed as concentration required to double activated partial prothrombin time", "type": "functional", "outline": "as §1"}, "[4]": {"test": "Anticoagulant activity in human plasma assessed as concentration required to double thrombin time", "type": "functional", "outline": "as §1"}, "[5]": {"test_system": "Blood", "test": "Anticoagulant activity in human whole blood assessed as clotting time at 1.25 x 10^-4M by thromboelastography in presence of intrinsic activators", "type": "functional", "outline": "(§2)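 Citrated whole blood from healthy donors (1:9 citrate), run within 5 h on a ROTEM analyzer. Compound in saline diluted 1:16 into blood to the final concentration stated; saline control. Intrinsic (InTEM) or extrinsic (ExTEM) activator added. Clot monitored at 37 °C in an oscillating cup-and-pin system for up to 60 min, giving R, K, angle and MA.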"}, "[6]": {"test_system": "Blood", "test": "Anticoagulant activity in human whole blood assessed as clotting formation time at 1.25 x 10^-4M by thromboelastography in presence of intrinsic activators", "type": "functional", "outline": "as §2"}, "[7]": {"test_system": "Blood", "test": "Anticoagulant activity in human whole blood assessed as clotting time at 1.25 x 10^-4M by thromboelastography in presence of extrinsic activators", "type": "functional", "outline": "as §2"}, "[8]": {"test_system": "Blood", "test": "Anticoagulant activity in human whole blood assessed as clotting formation time at 1.25 x 10^-4M by thromboelastography in presence of extrinsic activators", "type": "functional", "outline": "as §2"}, "[9]": {"test": "Antiplatelet activity against collagen ADP-induced human platelet aggregation assessed as closure time at 1.25 x 10^-4M", "type": "functional", "outline": "(§3)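 Compound solution added to citrated human whole blood (125 µL into 1875 µL) to the final concentration stated, then run on a PFA-100 in collagen/ADP and collagen/epinephrine cartridges. Closure time is the time until platelets occlude the membrane aperture, in seconds. Mean ± SEM of three independent experiments.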"}, "[10]": {"test": "Antiplatelet activity against collagen EPI-induced human platelet aggregation assessed as closure time at 1.25 x 10^-4M", "type": "functional", "outline": "as §3"}, "[11]": {"target": "Coagulation factor X (Homo sapiens) (UniProt P00742)", "sequence (P00742 41-179 limits assumed)": "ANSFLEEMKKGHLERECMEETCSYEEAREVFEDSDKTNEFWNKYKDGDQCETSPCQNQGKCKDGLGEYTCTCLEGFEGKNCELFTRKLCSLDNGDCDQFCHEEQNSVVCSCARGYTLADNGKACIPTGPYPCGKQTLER", "sequence (P00742 235-488 limits assumed)": "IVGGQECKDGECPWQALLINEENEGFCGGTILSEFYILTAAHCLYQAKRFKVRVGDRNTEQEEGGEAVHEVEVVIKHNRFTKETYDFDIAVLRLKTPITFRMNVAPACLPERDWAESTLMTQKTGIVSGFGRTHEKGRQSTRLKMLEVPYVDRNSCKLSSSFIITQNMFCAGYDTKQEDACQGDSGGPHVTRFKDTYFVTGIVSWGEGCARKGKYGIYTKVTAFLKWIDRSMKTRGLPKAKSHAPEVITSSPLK", "test": "Inhibition of human factor 10a assessed as 25 x 10^-6M chromogenic TH substrate hydrolysis at 2 x 10^-3M", "outline": "(§4)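 Direct FXa test, with buffer in place of ATIII: compound in water in 50 mM Tris/HCl pH 8.3, 227 mM NaCl, 0.1% BSA, 10 min at 37 °C. Human FXa (0.5 U/mL final) added for 10 min, then CBS 31.39 (25 or 125 × 10^-6 M). Read at 405 nm every 12 s for 20 min. Percent inhibition from initial slope against water control, Michaelis-Menten fit.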"}, "[12]": {"target": "Coagulation factor X (Homo sapiens) (UniProt P00742)", "test": "Inhibition of human factor 10a assessed as 25 x 10^-6M chromogenic TH substrate hydrolysis at 1 x 10^-3M", "outline": "as §4"}, "[13]": {"target": "Coagulation factor X (Homo sapiens) (UniProt P00742)", "test": "Inhibition of human factor 10a assessed as 25 x 10^-6M chromogenic TH substrate hydrolysis at 0.5 x 10^-3M", "outline": "as §4"}, "[14]": {"target": "Coagulation factor X (Homo sapiens) (UniProt P00742)", "test": "Inhibition of human factor 10a assessed as 125 x 10^-6M chromogenic TH substrate hydrolysis at 2 x 10^-3M", "outline": "as §4"}, "[15]": {"target": "Coagulation factor X (Homo sapiens) (UniProt P00742)", "test": "Inhibition of human factor 10a assessed as 125 x 10^-6M chromogenic TH substrate hydrolysis at 1 x 10^-3M", "outline": "as §4"}, "[16]": {"target": "Coagulation factor X (Homo sapiens) (UniProt P00742)", "test": "Inhibition of human factor 10a assessed as 125 x 10^-6M chromogenic TH substrate hydrolysis at 0.5 x 10^-3M", "outline": "as §4"}, "[17]": {"target": "T1, Coagulation factor X/antithrombin III (Homo sapiens) (UniProt P01008+P00742)", "test": "Inhibition of human antithrombin 3/factor 10a assessed as 25 x 10^-6M CBS31.39 substrate hydrolysis at 2 x 10^-3M", "type": "protein-complex assay"}, "[18]": {"target": "T1, Coagulation factor X/antithrombin III (Homo sapiens)", "test": "Inhibition of human antithrombin 3/factor 10a assessed as 25 x 10^-6M CBS31.39 substrate hydrolysis at 1 x 10^-3M", "type": "protein-complex assay"}, "[19]": {"target": "T1, Coagulation factor X/antithrombin III (Homo sapiens)", "test": "Inhibition of human antithrombin 3/factor 10a assessed as 25 x 10^-6M CBS31.39 substrate hydrolysis at 0.5 x 10^-3M", "type": "protein-complex assay"}, "[20]": {"target": "T1, Coagulation factor X/antithrombin III (Homo sapiens)", "test": "Inhibition of human antithrombin 3/factor 10a assessed as 125 x 10^-6M CBS31.39 substrate hydrolysis at 2 x 10^-3M", "type": "protein-complex assay"}, "[21]": {"target": "T1, Coagulation factor X/antithrombin III (Homo sapiens)", "test": "Inhibition of human antithrombin 3/factor 10a assessed as 125 x 10^-6M CBS31.39 substrate hydrolysis at 1 x 10^-3M", "type": "protein-complex assay"}, "[22]": {"target": "T1, Coagulation factor X/antithrombin III (Homo sapiens)", "test": "Inhibition of human antithrombin 3/factor 10a assessed as 125 x 10^-6M CBS31.39 substrate hydrolysis at 0.5 x 10^-3M", "type": "protein-complex assay"}, "[23]": {"target": "Prothrombin (Homo sapiens) (UniProt P00734)", "test": "Inhibition of human thrombin", "outline": "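Direct thrombin assay without ATIII: compound in water in 50 mM Tris/HCl pH 8.3, 227 mM NaCl, 0.1% BSA, 10 min at 37 °C. Human thrombin (0.06 U/mL final) added for 10 min, then Chromozym TH (178 × 10^-6 M). Read at 405 nm every 12 s for 20 min. Percent inhibition from initial slope against water control. Duplicates on ≥3 days.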"}, "[24]": {"test": "Stability of the compound in human plasma assessed as compound remaining after 3 hrs", "type": "ADME, cell-free", "conditions": "read-out: Activity", "outline": "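Compound at 25 µM final in human plasma diluted 1:1 with PBS pH 7.4, shaken at 37 °C for 180 min. Time-zero and 180-min samples quenched with TBA buffer and cold acetonitrile, then centrifuged. Supernatant dried, redissolved and analysed by HPLC. Three independent samples per time point.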"}, "[25]": {"test_system": "Mus musculus", "test": "Hepatotoxicity in mouse liver assessed as change in plasma GOT/GPT level at 150 umol/kg, ip", "type": "toxicity, organism-based", "conditions": "in vivo", "outline": "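Male CD1 mice (30-35 g), compound in saline ip at 150 µmol/kg. Portal vein citrated blood taken at 30, 60 and 120 min. GOT and GPT (U/L) measured in platelet-poor plasma on an automated chemistry analyzer. Four independent experiments, mean ± SEM.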"}, "[26]": {"test_system": "Blood", "test": "Anticoagulant activity in human whole blood assessed as alpha angle at 1.25 x 10^-4M by thromboelastography in presence of intrinsic activators", "type": "functional", "outline": "as §2"}, "[27]": {"test_system": "Blood", "test": "Anticoagulant activity in human whole blood assessed as alpha angle at 1.25 x 10^-4M by thromboelastography in presence of extrinsic activators", "type": "functional", "outline": "as §2"}, "[28]": {"test_system": "Blood", "test": "Anticoagulant activity in human whole blood assessed as maximum amplitude at 1.25 x 10^-4M by thromboelastography in presence of intrinsic activators", "type": "functional", "outline": "as §2"}, "[29]": {"test_system": "Blood", "test": "Anticoagulant activity in human whole blood assessed as maximum amplitude at 1.25 x 10^-4M by thromboelastography in presence of extrinsic activators", "type": "functional", "outline": "as §2"}}, "note": "Activity calls are given as the source filed them. No cut-off for these calls is given here."}
{"smiles": "C[C@H]1O[C@@H](OC[C@@H]2O[C@H](Oc3c(-c4ccc(OS(=O)(=O)O)c(OS(=O)(=O)O)c4)oc4cc(OS(=O)(=O)O)cc(OS(=O)(=O)O)c4c3=O)[C@@H](OS(=O)(=O)O)[C@H](OS(=O)(=O)O)[C@H]2OS(=O)(=O)O)[C@@H](OS(=O)(=O)O)[C@@H](OS(=O)(=O)O)[C@@H]1OS(=O)(=O)O", "values": [{"measurement": "fold change (FC)", "setting": "[1]", "result": 1.5}, {"measurement": "2PT", "setting": "[2]", "result": 649, "unit": "µM"}, {"measurement": "2aPTT", "setting": "[3]", "result": 66, "unit": "µM"}, {"measurement": "Activity", "setting": "[4]", "result": 877, "unit": "µM"}, {"measurement": "Time", "setting": "[5]", "result": 261, "unit": "s"}, {"measurement": "Time", "setting": "[6]", "result": 176, "unit": "s"}, {"measurement": "Time", "setting": "[7]", "result": 120, "unit": "s"}, {"measurement": "Time", "setting": "[8]", "result": 257, "unit": "s"}, {"measurement": "Time", "setting": "[9]", "result": 189, "unit": "s"}, {"measurement": "Time", "setting": "[10]", "result": 244, "unit": "s"}, {"measurement": "inhibition", "setting": "[11]", "result": 40, "unit": "%"}, {"measurement": "inhibition", "setting": "[12]", "result": 30.9, "unit": "%"}, {"measurement": "inhibition", "setting": "[13]", "result": "inactive"}, {"measurement": "inhibition", "setting": "[14]", "result": 42.7, "unit": "%"}, {"measurement": "inhibition", "setting": "[15]", "result": 32, "unit": "%"}, {"measurement": "inhibition", "setting": "[16]", "result": 22.4, "unit": "%"}, {"measurement": "inhibition", "setting": "[17]", "result": 31.4, "unit": "%"}, {"measurement": "inhibition", "setting": "[18]", "result": 30.5, "unit": "%"}, {"measurement": "inhibition", "setting": "[19]", "result": 29.3, "unit": "%"}, {"measurement": "inhibition", "setting": "[20]", "result": 33.1, "unit": "%"}, {"measurement": "inhibition", "setting": "[21]", "result": 20.7, "unit": "%"}, {"measurement": "inhibition", "setting": "[22]", "result": "inactive"}, {"measurement": "inhibition", "setting": "[23]", "result": "inactive"}, {"measurement": "remaining at 3 h", "setting": "[24]", "result": 95, "unit": "%"}, {"measurement": "Activity", "setting": "[25]", "result": "Non-toxic"}, {"measurement": "Activity", "setting": "[26]", "result": 61, "unit": "degree"}, {"measurement": "Activity", "setting": "[27]", "result": 51, "unit": "degree"}, {"measurement": "Activity", "setting": "[28]", "result": 48, "unit": "mm"}, {"measurement": "Activity", "setting": "[29]", "result": 46, "unit": "mm"}]}
